MC4R ag barr: human MC4R agonism via beta-arrestin; U2OS MC4R beta-arrestin complementation, luminescence; percent of melanotan II response, DMSO zero; P32245; hit rate 0.98% among 360,000; AID 540308; activation, % at 8.9 µM;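 active means activation above a per-plate cutoff, the mean activation of sample wells on that plate plus 3 SD, cut at about 8% in these data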
TAAR1 antag: antagonists of human TAAR1 | CHO RD-HGA16 TAAR1, Fluo-8 calcium fluorescence, antagonist | inhibition, % at 3 µM | Q96RJ0 | hit rate 1.5% among 360,000 | AID 624466;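 active means inhibition above a per-plate cutoff, the mean inhibition of test compounds on that plate plus 3 SD, cut at about 49% in these data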;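 further: 0% = DMSO plus EC80 beta-PEA response and 100% = DMSO alone without agonist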
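Assay system: RD-HGA16 CHO cells with stable hTAAR1 and Gα16 / Reagent: EC80 β-phenethylamine stimulus / Doses: 3 µM, single point / Timing: dye loading 75 min at 37 °C, then 30 min room temperature / Measured by: Fluo-8 intracellular calcium dye fluorescence, real-time kinetic reads / Controls: vehicle wells and EC80 agonist wells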
MC4R antag cAMP: human MC4R antagonism in cAMP assay; MC4R-expressing cells, MTII-stimulated cAMP, LANCE TR-FRET; inhibition, % at 6.5 µM; hit rate 0.48% among 360,000; AID 540295;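 active means inhibition above its plate's cutoff, the mean of tested wells on that plate plus 3 SD, cut at about 29% in these data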;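 further: 0% = Melanotan II alone and 100% = Melanotan II plus saturating MCL0020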
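system = U2OS cells with stable human MC4R expression | also added = Melanotan II challenge after compound preincubation | dosing = one concentration, 6.5 µM nominal | incubation = compound 30 min, challenge 1 h, detection 1 h | measured by = TR-FRET with Eu-cAMP and labeled anti-cAMP, 671 nm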
Beta2AR agonist: human beta-2 adrenergic receptor agonism by FAP; AID 504454; response, % (no concentration beside the values); P07550; hit rate 0.43% among 340,000; Am2.2-beta2AR cells, FAP receptor internalization, flow cytometry;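 active means response above a set limit, near 3 SD of response in nonfluorescent compounds, cut at about 42% in these data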
m5-HT2A agonist: activates the mouse 5-HT2A serotonin receptor; hit rate 0.66% among 360,000; activation, % at 7.6 µM; CHO-K1 mHTR2A beta-arrestin complementation, luminescence; percent of 30 µM serotonin response; P35363;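 active means activation above a run cutoff, the mean activation of all tested compounds plus 3 SD, cut at about 14% in these data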;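 further: 0% = plate median of compound wells and 100% = 30 µM serotonin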
Target sequence (P35363 whole entry, looked up): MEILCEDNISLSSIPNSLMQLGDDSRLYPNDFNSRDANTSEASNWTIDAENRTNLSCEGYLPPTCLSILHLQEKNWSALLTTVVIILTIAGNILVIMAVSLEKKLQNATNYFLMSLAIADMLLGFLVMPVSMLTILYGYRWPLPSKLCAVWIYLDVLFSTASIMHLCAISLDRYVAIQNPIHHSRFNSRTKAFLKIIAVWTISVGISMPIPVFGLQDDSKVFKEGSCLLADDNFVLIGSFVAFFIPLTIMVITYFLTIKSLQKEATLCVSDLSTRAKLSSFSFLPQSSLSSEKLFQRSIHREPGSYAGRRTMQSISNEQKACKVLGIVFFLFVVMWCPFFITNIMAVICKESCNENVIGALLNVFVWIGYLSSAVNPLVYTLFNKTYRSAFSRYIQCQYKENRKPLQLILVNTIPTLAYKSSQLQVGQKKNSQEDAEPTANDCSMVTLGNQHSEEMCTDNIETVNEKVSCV
TAAR1 ag: agonists of human TAAR1; activation, % at 3 µM; Q96RJ0; hit rate 0.99% among 360,000; CHO RD-HGA16 TAAR1, Fluo-8 calcium fluorescence; vehicle wells 0%, saturating PEA agonist 100%;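 active means activation above the mean activation of all test compounds in the run plus 3 SD, cut at about 38% in these data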
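System: CHO RD-HGA16 cells carrying human TAAR1 plus Gα16; Incubation: 17-24 h seeding, 75 min 37 °C dye, 30 min RT; Measured by: Fluo-8 fluorescence, 5 s baseline then 140 s kinetic read; Control set: DMSO and PEA EC100; Replication: single well for each compound.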
MOR ag counter: counter-screen for mouse HTR2A agonists: human mu opioid receptor agonists; shares compounds with m5-HT2A agonist; U2OS OPRM1 beta-arrestin PathHunter, luminescence; DMSO 0%, DAMGO 9.3 µM 100%; activation, % at 9.3 µM; hit rate 5.3% among 2,300; AID 624380;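 active means mean activation above the mean of DMSO-only wells plus 3 SD, cut at about 0.5% in these data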
m5-HT2A ag conf: confirmation of mouse HTR2A serotonin receptor agonists. shares compounds with m5-HT2A agonist. CHO-K1 PathHunter beta-arrestin recruitment, luminescence; DMSO 0%, 30 µM serotonin 100%. activation, % at 7.6 µM. hit rate 19% among 2,300;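 active means mean activation across triplicates above the hit threshold derived in the original primary screen, cut at about 15% in these data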
Numbers without * were called inactive; · = not tested or not shown. A selection: hits, their analogues and other compounds. The true share with any hit is near 4.3%.

SMILES	MC4R ag barr	TAAR1 antag	MC4R antag cAMP	Beta2AR agonist	m5-HT2A agonist	TAAR1 ag	MOR ag counter	m5-HT2A ag conf
O=c1cc(-c2ccccc2Cl)oc2cc(O)cc(O)c12	1.6	12.9	-24.0	-11.5	-4.7	3.3	·	·
CCc1cc(=O)oc2c(C)c(O)c(CN3CCCCC3)cc12	1.3	-4.8	19.2	-1.6	22.2*	3.8	-0.5	-2.3
CCOC(=O)c1ccc(NC(=O)Nc2cccc(C)n2)cc1	2.1	0.4	15.9	7.1	1.3	12.0	·	·
OC(Cn1cnnc1)c1ccccc1 (configuration not stated)	0.3	-7.7	3.0	-2.6	16.7*	1.7	-0.6	1.4
COc1ccc(C(=O)NCC(=O)OCC(=O)c2cc(OC)c(OC)c(OC)c2)cc1OC	-0.9	-12.7	18.1	-4.7	14.6*	8.6	-0.7	0.2
O=C(COC(=O)/C=C/c1cccc(C(F)(F)F)c1)NC(=O)NC1CCCC1	1.8	-26.7	1.7	2.2	16.3*	-2.0	-0.1	-2.7
O=C(CNC(=O)c1ccc(Br)o1)NCc1ccccc1Cl	-0.3	-11.5	-3.8	-1.4	-1.6	1.3	·	·
COc1ccc(CCNC(=O)c2ccccc2NC(=O)c2ccco2)cc1OC	0.4	41.9	8.5	1.7	23.8*	17.9	-0.7	-3.0
Cc1ccccc1NC(=O)Cc1nc(COC(=O)COc2cccc(C)c2C)cs1	-2.0	10.1	-7.8	0.9	14.6*	5.5	-0.7	-4.3
CCC1(CC)C(=O)NC(=S)N=C1N	-1.0	-17.2	-3.9	1.4	21.1*	3.5	0.0	1.1
Cc1ccc(F)cc1C(=O)N1CCCCC1c1cc(C(=O)Nc2ccccc2)no1 (configuration not stated)	1.1	-1.3	23.9	·	-4.3	1.2	·	·
COc1cc(OC)cc(C(=O)Oc2ccc(/C=N/Nc3nc4ccccc4s3)cc2OC)c1	-1.7	-12.0	1.7	5.1	22.5*	0.4	0.1	-1.5
COc1ccc(NC(=O)CSc2ncccn2)cc1S(=O)(=O)N1CCCCC1	0.3	-7.9	3.1	-3.4	2.5	4.3	·	·
COc1cccc(OC)c1OCCOCCn1cnc2ccccc2c1=O	-0.8	0.6	4.0	-0.4	17.8*	9.7	-0.2	-2.9
Cc1ccc(S(=O)(=O)NCCn2nc(C)nc2C)cc1	-0.9	4.9	4.2	7.7	1.1	-3.8	·	·
CCOCCCNC(=O)CCN1C(=O)c2ccccc2Sc2ncccc21	-1.7	-6.4	0.8	10.9	-1.1	-1.3	·	·
CC(C)(C)C(CO)NC(=O)c1ccc[nH]1 (configuration not stated)	0.4	1.6	4.4	-3.4	3.4	12.6	·	·
CN(CCCC(=O)N1CCN(c2ncccn2)CC1)S(=O)(=O)c1ccc(F)cc1	-2.8	-1.6	12.4	-2.9	10.9	-1.4	·	·
CCOC1=C2[C@@H](CN(S(=O)(=O)c3ccc(C)cc3)[C@H]2c2ccc(Cl)cc2)[C@H]2C(=O)N(c3ccccc3)C(=O)[C@H]2C1	·	-14.3	·	·	21.1*	3.1	-0.7	-2.2
CN(C)/N=C1\C(=O)N(CN2CCN(c3ccccc3)CC2)c2ccccc21	0.4	-16.3	-3.7	7.9	21.8*	14.8	-0.6	12.1
O=[N+]([O-])c1ccccc1CNCCCCCO	-2.5	5.1	4.9	1.5	-2.2	10.1	·	·
CCOc1ccc(N(C(=O)c2snc(C(N)=O)c2N)C(C(=O)NCC2CCCO2)c2ccc(C)o2)cc1 (configuration not stated)	-1.1	-15.8	6.9	-6.8	-3.7	-5.0	·	·
CCCNC(=O)C1(C)CCCN(C(=O)c2ccccc2F)C1 (configuration not stated)	1.1	-17.4	16.3	·	17.4*	0.6	-0.6	-2.9
COc1ccc2[nH]c(=O)c(C(c3nnnn3C3CCCCC3)N3CCN(C)CC3)cc2c1 (configuration not stated)	1.2	-18.3	3.8	-4.7	-2.4	12.5	·	·
O=C(CCn1c(=S)oc2ccccc21)Nc1cccc(F)c1	-3.6	5.0	0.5	-5.2	-1.7	0.2	·	·
SMILES	MC4R ag barr	TAAR1 antag	MC4R antag cAMP	Beta2AR agonist	m5-HT2A agonist	TAAR1 ag	MOR ag counter	m5-HT2A ag conf
C#C[C@]1(O)CC[C@H]2[C@@H]3CCc4cc(O)ccc4[C@H]3CC[C@@]21C	-1.8	42.3	-2.4	2.4	0.9	12.3	·	·
COC(C(=O)NNS(=O)(=O)c1ccccc1[N+](=O)[O-])c1ccccc1 (configuration not stated)	-0.7	-19.4	-1.9	-0.5	18.4*	3.1	-0.4	-1.5
C#CCOCCOCCOCCNc1nc(N2CCN(C(=O)C([C@@H](C)O)n3cc([C@@H](N)CCCCN)nn3)CC2)nc(N2CCN(C(=O)C([C@@H](C)O)n3cc([C@@H](N)CCCCN)nn3)CC2)n1 (some centres not stated)	-0.8	6.8	7.9	-4.3	-4.7	0.4	·	·
CCCC(=O)Nc1cccc(-c2nc3ccccc3c(=O)o2)c1	0.7	-33.9	11.4	-4.1	15.0*	0.5	-0.2	-1.3
O=C(Nc1ccc2snnc2c1)N1CCSCC1	-0.6	-6.5	3.9	-11.4	17.3*	1.7	0.2	3.0
CCOc1ccc(CNC(=O)C(C)n2ccc3cc(S(=O)(=O)N4CCCC4)ccc32)cc1 (configuration not stated)	0.4	-8.8	-2.1	-0.2	8.2	0.8	·	·
CN1C(=O)CC(N2CCN(c3ccc(Cl)c(Cl)c3)CC2)C1=O (configuration not stated)	-1.1	-1.9	1.4	8.6	15.5*	2.8	-0.1	4.9
Cc1cc(NC(=O)COc2cccc([N+](=O)[O-])c2)no1	-0.9	8.9	5.2	2.5	17.7*	-0.1	-0.4	-1.2
O=C(Cc1c(F)cccc1Cl)N1CCN(S(=O)(=O)c2cccc(F)c2)CC1	-2.0	-17.5	1.7	-2.5	14.4*	3.8	-0.5	-2.0
CN1CCc2cccc3c2[C@H]1Cc1ccc(O)c(O)c1-3	-0.6	-19.9	-16.7	10.2	44.1*	18.0	-0.3	125.0*

Source: PubChem
